# Assay results: article PMC10896134 (Pharmaceutical Biology, 2024)
# Key:
# MCF-7 = experiment: Antiproliferation assay; assay type: cell-based; conditions: Homo sapiens, MCF7, 24 h, read-out: IC50 = mean ± SD, MCF-7
# Outline: (§1)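 Cell lines were grown at 37 °C under 5% CO2 in their own media: A549 in DMEM/F12, H446 in RPMI 1640, and HeLa, MCF-7, L02 and BEAS-2B in high-glucose DMEM with L-glutamine, with 10% FBS and penicillin/streptomycin. Cells were seeded in 96-well plates and exposed to test compounds or reference agents at 37 °C for 24 h. CCK-8 was added for 2 h and absorbance read at 450 nm.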
# Hela = experiment: Antiproliferation assay; assay type: cell-based; conditions: Homo sapiens, 24 h, read-out: IC50 = mean ± SD, Hela
# Outline: as §1
# A549 = experiment: Antiproliferation assay; assay type: cell-based; conditions: Homo sapiens, A549, 24 h, read-out: IC50 = mean ± SD, A549
# Outline: as §1
# H446 = experiment: Antiproliferation assay; assay type: cell-based; conditions: Homo sapiens, NCI-H446, 24 h, read-out: IC50 = mean ± SD, H446
# Outline: as §1
# BEAS-2B = experiment: Antiproliferation assay; assay type: cell-based; conditions: Homo sapiens, 24 h, read-out: IC50 = mean ± SD, BEAS-2B
# Outline: as §1
# L02 = experiment: Antiproliferation assay; assay type: cell-based; conditions: Homo sapiens, L02, 24 h, read-out: IC50 = mean ± SD, L02
# Outline: as §1
# [1] = tested on: PI3K/Akt pathway in A549 cells; experiment: Western blot of PI3K/Akt signalling pathway proteins; assay type: cell-based, human; conditions: A549, 1.0 µM, 24 h
# Outline: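 A549 cells were treated 24 h with test compound (0.1, 0.5, 1.0 or 2.0 µM), LY294002 (1.0 µM) or a reference agent (1.0 µM). Lysates were heat-denatured in non-reducing sample buffer and quantified by Bradford assay. 20 µg protein ran on 10% SDS-PAGE, transferred to PVDF and probed for PI3K, pPI3K, Akt and pAkt with GAPDH as loading control. Detection was by ECL with densitometry.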
Compound,IC50 (MCF-7) [µM],IC50 (Hela) [µM],IC50 (A549) [µM],IC50 (H446) [µM],IC50 (BEAS-2B) [µM],IC50 (L02) [µM],pPI3K/PI3K and pAkt/Akt ratio [1]
"COc1cc([C@@H]2c3cc4c(cc3[C@H](O)[C@H]3COC(=O)[C@H]23)OCO4)cc(OC)c1OC [PPT, Podophyllotoxin, reference compound]",11.7 ± 0.45,15.3 ± 0.58,14.7 ± 1.14,3.69 ± 0.38,8.91 ± 0.72,9.42 ± 0.74,
"COc1cc([C@@H]2c3cc4c(cc3[C@H](OC(=O)CCCc3ccc(NS(=O)(=O)c5ccc(F)cc5F)cc3)[C@H]3COC(=O)[C@H]23)OCO4)cc(OC)c1OC [Compound E9, (5R,5aR,8aR,9R)-8-oxo-9-(3,4,5-trimethoxyphenyl)-5,5a,6,8,8a,9-hexahydrofuro [3′,4′:6,7]naphtho[2,3-d][1,3]dioxol-5-yl4-(4-((2,4-difluorophenyl)sulfonamido)phenyl)butanoate]",4.97 ± 0.53,62 ± 1.58,0.55 ± 0.17,9.27 ± 0.74,99.3 ± 3.53,> 100,
"CCCc1ccc(S(=O)(=O)Nc2ccc(CCCC(=O)O[C@H]3c4cc5c(cc4[C@@H](c4cc(OC)c(OC)c(OC)c4)[C@H]4C(=O)OC[C@@H]43)OCO5)cc2)cc1 [Compound E3, (5R,5aR,8aR,9R)-8-oxo-9-(3,4,5-trimethoxyphenyl)-5,5a,6,8,8a,9-hexahydrofuro [3′,4′:6,7]naphtho[2,3-d][1,3]dioxol-5-yl4-(4-((4-propylphenyl)sulfonamido)phenyl)butanoate]",18.7 ± 0.95,39.2 ± 0.56,17.8 ± 1.11,11 ± 0.47,73.6 ± 1.35,> 100,
"COc1cc([C@@H]2c3cc4c(cc3[C@H](OC(=O)CCCc3ccc(NS(=O)(=O)c5cccc([N+](=O)[O-])c5)cc3)[C@H]3COC(=O)[C@H]23)OCO4)cc(OC)c1OC [Compound E13, (5R,5aR,8aR,9R)-8-oxo-9-(3,4,5-trimethoxyphenyl)-5,5a,6,8,8a,9-hexahydrofuro [3′,4′:6,7]naphtho[2,3-d][1,3]dioxol-5-yl4-(4-((3-nitrophenyl)sulfonamido)phenyl)butanoate]",42 ± 1.35,51.3 ± 1.15,4.94 ± 0.42,9.92 ± 0.92,> 100,48.1 ± 1.09,
"O=c1cc(N2CCOCC2)oc2c(-c3ccccc3)cccc12 [LY294002, reference compound]",,,,,,,notable reduction
"COc1cc([C@@H]2c3cc4c(cc3[C@H](OC(=O)CCCc3ccc(NS(=O)(=O)c5ccccc5)cc3)[C@H]3COC(=O)[C@H]23)OCO4)cc(OC)c1OC [Compound E1, (5R,5aR,8aR,9R)-8-oxo-9-(3,4,5-trimethoxyphenyl)-5,5a,6,8,8a,9-hexahydrofuro [3′,4′:6,7]naphtho[2,3-d][1,3]dioxol-5-yl 4-(4-(phenylsulfonamido)phenyl)butanoate]",25 ± 1.11,> 100,2.73 ± 0.36,22.9 ± 1.33,83.6 ± 1.85,> 100,
"COc1cc([C@@H]2c3cc4c(cc3[C@H](OC(=O)CCCc3ccc(NS(=O)(=O)c5cccc(F)c5)cc3)[C@H]3COC(=O)[C@H]23)OCO4)cc(OC)c1OC [Compound E6, (5R,5aR,8aR,9R)-8-oxo-9-(3,4,5-trimethoxyphenyl)-5,5a,6,8,8a,9-hexahydrofuro [3′,4′:6,7]naphtho[2,3-d][1,3]dioxol-5-yl4-(4-((3-fluorophenyl)sulfonamido)phenyl)butanoate]",25.9 ± 1.34,12.7 ± 0.69,1.08 ± 0.32,6.07 ± 0.25,94.3 ± 2.66,> 100,
"COc1cc([C@@H]2c3cc4c(cc3[C@H](OC(=O)CCCc3ccc(NS(=O)(=O)c5c(F)cccc5F)cc3)[C@H]3COC(=O)[C@H]23)OCO4)cc(OC)c1OC [Compound E10, (5R,5aR,8aR,9R)-8-oxo-9-(3,4,5-trimethoxyphenyl)-5,5a,6,8,8a,9-hexahydrofuro [3′,4′:6,7]naphtho[2,3-d][1,3]dioxol-5-yl4-(4-((2,6-difluorophenyl)sulfonamido)phenyl)butanoate]",8.4 ± 0.79,27.5 ± 2.54,0.95 ± 0.22,7.28 ± 0.96,> 100,> 100,
"COc1cc([C@@H]2c3cc4c(cc3[C@H](OC(=O)CCCc3ccc(NS(=O)(=O)c5ccccc5[N+](=O)[O-])cc3)[C@H]3COC(=O)[C@H]23)OCO4)cc(OC)c1OC [Compound E11, (5R,5aR,8aR,9R)-8-oxo-9-(3,4,5-trimethoxyphenyl)-5,5a,6,8,8a,9-hexahydrofuro [3′,4′:6,7]naphtho[2,3-d][1,3]dioxol-5-yl4-(4-((2-nitrophenyl)sulfonamido)phenyl)butanoate]",8.07 ± 0.63,46.7 ± 2.04,27.8 ± 1.51,10.5 ± 2.08,> 100,> 100,
"COc1cc([C@@H]2c3cc4c(cc3[C@H](OC(=O)CCCc3ccc(NS(=O)(=O)c5cc([N+](=O)[O-])ccc5C)cc3)[C@H]3COC(=O)[C@H]23)OCO4)cc(OC)c1OC [Compound E15, (5R,5aR,8aR,9R)-8-oxo-9-(3,4,5-trimethoxyphenyl)-5,5a,6,8,8a,9-hexahydrofuro [3′,4′:6,7]naphtho[2,3-d][1,3]dioxol-5-yl4-(4-((2-methyl-5-nitrophenyl)sulfonamido)phenyl)butanoate]",59.25 ± 0.42,16.9 ± 1.01,7.34 ± 1.32,36.6 ± 1.59,97.3 ± 1.41,> 100,
"COc1cc([C@@H]2c3cc4c(cc3[C@H](OC(=O)CCCc3ccc(NS(=O)(=O)c5ccc(C)cc5)cc3)[C@H]3COC(=O)[C@H]23)OCO4)cc(OC)c1OC [Compound E12, (5R,5aR,8aR,9R)-8-oxo-9-(3,4,5-trimethoxyphenyl)-5,5a,6,8,8a,9-hexahydrofuro [3′,4′:6,7]naphtho[2,3-d][1,3]dioxol-5-yl4-(4-((4-methylphenyl)sulfonamido)phenyl)butanoate]",36.8 ± 0.56,36.1 ± 1.49,27 ± 1.33,27.2 ± 2.06,79.3 ± 1.07,> 100,
"COc1cc([C@@H]2c3cc4c(cc3[C@H](OC(=O)CCCc3ccc(NS(=O)(=O)c5ccc([N+](=O)[O-])cc5)cc3)[C@H]3COC(=O)[C@H]23)OCO4)cc(OC)c1OC [Compound E14, (5R,5aR,8aR,9R)-8-oxo-9-(3,4,5-trimethoxyphenyl)-5,5a,6,8,8a,9-hexahydrofuro [3′,4′:6,7]naphtho[2,3-d][1,3]dioxol-5-yl4-(4-((4-nitrophenyl)sulfonamido)phenyl)butanoate]",59.9 ± 1.71,26.8 ± 0.63,11 ± 2.51,29.4 ± 2.54,> 100,> 100,
"COc1cc([C@@H]2c3cc4c(cc3[C@H](OC(=O)CCCc3ccc(NS(=O)(=O)c5ccc(C(F)(F)F)cc5)cc3)[C@H]3COC(=O)[C@H]23)OCO4)cc(OC)c1OC [Compound E8, (5R,5aR,8aR,9R)-8-oxo-9-(3,4,5-trimethoxyphenyl)-5,5a,6,8,8a,9-hexahydrofuro [3′,4′:6,7]naphtho[2,3-d][1,3]dioxol-5-yl4-(4-((4-(trifluoromethyl)phenyl)sulfonamido)phenyl)butanoate]",21.2 ± 0.52,51.8 ± 1.27,19.5 ± 1.09,29.18 ± 0.29,> 100,> 100,
"COc1cc([C@@H]2c3cc4c(cc3[C@H](OC(=O)CCCc3ccc(NS(=O)(=O)c5ccccc5F)cc3)[C@H]3COC(=O)[C@H]23)OCO4)cc(OC)c1OC [Compound E7, (5R,5aR,8aR,9R)-8-oxo-9-(3,4,5-trimethoxyphenyl)-5,5a,6,8,8a,9-hexahydrofuro [3′,4′:6,7]naphtho[2,3-d][1,3]dioxol-5-yl4-(4-((2-fluorophenyl)sulfonamido)phenyl)butanoate]",18.9 ± 0.81,13.6 ± 0.71,20.2 ± 0.79,> 100,> 100,> 100,
"COc1cc([C@@H]2c3cc4c(cc3[C@H](OC(=O)CCCc3ccc(NS(=O)(=O)c5ccc(Br)cc5)cc3)[C@H]3COC(=O)[C@H]23)OCO4)cc(OC)c1OC [Compound E4, (5R,5aR,8aR,9R)-8-oxo-9-(3,4,5-trimethoxyphenyl)-5,5a,6,8,8a,9-hexahydrofuro [3′,4′:6,7]naphtho[2,3-d][1,3]dioxol-5-yl4-(4-((4-bromophenyl)sulfonamido)phenyl)butanoate]",70.91 ± 0.47,18.4 ± 0.22,2.57 ± 0.98,17.4 ± 0.95,> 100,> 100,
